Results: ChEMBL document CHEMBL4368912, “Discovery and Development of N-[4-(1-Cyclobutylpiperidin-4-yloxy)phenyl]-2-(morpholin-4-yl)acetamide Dihydrochloride (SUVN-G3031): A Novel, Potent, Selective, and Orally Active Histamine H3 Receptor Inverse Agonist with Robust Wake-Promoting Activity” (J Med Chem, 2019)
Activity calls are given as the source filed them. The calls are words filed in the database; no cut-off is given here.

Columns and labels:
[1] = target: Histamine H3 receptor (Homo sapiens, UniProt Q9Y5N1); experiment: Displacement of [3]-RAMH from recombinant human histamine H3 receptor expressed in CHO-K1 cell membranes after 60 mins by scintillation counting
[2] = system: Rattus norvegicus; experiment: In vivo inverse agonist activity at histamine 3 receptor in rat assessed as inhibition of RAMH-induced dipsogenia at 1 to 10 mg/kg, po measured after 3 days; assay type: functional, organism-based
Outline: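 Rats were dosed orally with 1, 3 or 10 mg/kg, then given (R)-α-methylhistamine 2.5 mg/kg s.c. Water intake (mL) was measured and reported as mean ± SEM.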

[3] = AUC (0 to 24 hrs) in Wistar rat at 3 mg/kg, po by LC-MS/MS analysis; assay type: ADME, organism-based; parameters: dose 3 mg/kg, time < 24 hr, route oral; settings: in vivo
Outline: (§1)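 Fasted male Wistar rats; compound in water for injection, given i.v. (2 mL/kg) or p.o. (10 mL/kg). Plasma exposure measured as AUC0-24hr.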

[4] = AUC (0 to 24 hrs) in Wistar rat at 1 mg/kg, iv by LC-MS/MS analysis; assay type: ADME, organism-based; parameters: time < 24 hr, dose 1 mg/kg, route intravenous; settings: in vivo; for AUC(0-t) at 24 h: Wistar; outline: as §1
[5] = Tmax in Wistar rat at 3 mg/kg, po or 1 mg/kg, iv by LC-MS/MS analysis; assay type: ADME, organism-based; settings: in vivo
Outline: (§2)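 Fasted male Wistar rats were dosed orally and intravenously, with water for injection as the vehicle for both routes, at dosing volumes of 10 mL/kg p.o. and 2 mL/kg i.v.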

[6] = Volume of distribution at steady state in Wistar rat at 3 mg/kg, po or 1 mg/kg, iv by LC-MS/MS analysis; assay type: ADME, organism-based; settings: Wistar, in vivo, read-out: Vdss; outline: as §2
[7] = Oral bioavailability in Wistar rat at 3 mg/kg by LC-MS/MS analysis; assay type: ADME, organism-based; settings: in vivo; outline: as §2
[8] = Ratio of drug uptake in Wistar rat brain to plasma at 3 mg/kg, po by LC-MS/MS analysis; assay type: ADME, organism-based; settings: brain and plasma, read-out: BPR
Outline: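 Fasted male Wistar rats were dosed orally with water for injection as the vehicle. Total brain and plasma concentrations were measured at 1 h after dosing and expressed as a ratio.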

[9] = Clearance in Wistar rat at 1 mg/kg, iv by LC-MS/MS analysis; assay type: ADME, organism-based; settings: in vivo
Outline: (§3)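 Fasted male Wistar rats dosed i.v. in water for injection at 2 mL/kg. Clearance and half-life derived from the i.v. plasma profile.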

[10] = Half life in Wistar rat at 1 mg/kg, iv by LC-MS/MS analysis; assay type: ADME, organism-based; settings: in vivo; outline: as §3
[11] = Partition coefficient, log P of the compound; assay type: physicochemical; settings: octanol/water
[12] = Lipophilicity, log D of the compound at pH 7.4; assay type: physicochemical; settings: buffer
[13] = Dissociation constant, pKa1 of the compound by potentiometric titration assay; assay type: physicochemical
[14] = Dissociation constant, pKa2 of the compound by potentiometric titration assay; assay type: physicochemical

Sequence of Histamine H3 receptor (Q9Y5N1 whole entry): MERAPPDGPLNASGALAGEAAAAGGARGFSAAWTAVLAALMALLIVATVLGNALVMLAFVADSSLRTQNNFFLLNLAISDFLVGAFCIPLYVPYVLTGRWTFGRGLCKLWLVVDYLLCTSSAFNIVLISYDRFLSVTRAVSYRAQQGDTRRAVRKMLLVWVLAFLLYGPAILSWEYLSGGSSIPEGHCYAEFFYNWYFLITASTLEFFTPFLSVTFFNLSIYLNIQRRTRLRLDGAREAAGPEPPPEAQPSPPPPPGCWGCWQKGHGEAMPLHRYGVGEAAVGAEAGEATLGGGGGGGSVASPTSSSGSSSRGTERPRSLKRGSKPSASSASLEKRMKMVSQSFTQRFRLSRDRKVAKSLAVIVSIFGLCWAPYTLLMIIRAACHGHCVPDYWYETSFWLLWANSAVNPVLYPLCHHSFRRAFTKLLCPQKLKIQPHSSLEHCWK

## CC(=O)N1CCN(CC(=O)Nc2ccc(OC3CCN(C4CCC4)CC3)cc2)CC1
[1]
  Ki: 5.39 nM

## Cc1cc(OC2CCN(C3CCC3)CC2)ccc1NC(=O)CN1CCCCC1
[1]
  Ki: 3.3 nM

## O=C(CN1CCC(F)CC1)Nc1ccc(OC2CCN(C3CCC3)CC2)cc1
[1]
  Ki: 11 nM

## O=C(CN1CCC(F)(F)CC1)Nc1ccc(OC2CCN(C3CCC3)CC2)cc1
[1]
  Ki: 23.6 nM

## C[C@@H]1CCCN1CCc1ccc(NC(=O)CN2CCOCC2)cc1
[1]
  Ki: 108 nM

## O=C(CN1CCOCC1)Nc1ccccc1OC1CCN(C2CCC2)CC1
[1]
  Ki: > 10000 nM

## Clc1ccc(CCCOCCCN2CCCCC2)cc1
[2]
  inhibition: Active

## O=C(NCCN1CCCCC1)c1ccc(OC2CCN(C3CCC3)CC2)cc1
[1]
  Ki: 3.2 nM

## O=C(CN1CCOC(CO)C1)Nc1ccc(OC2CCN(C3CCC3)CC2)cc1 (stereo unspecified)
[1]
  Ki: 4.05 nM

## CN(C(=O)CN1CCOCC1)c1ccc(OC2CCN(C3CCC3)CC2)cc1
[1]
  Ki: 4.89 nM

## C[C@@H]1CCCN1CC(=O)Nc1ccc(CN2CCOCC2)cc1
[1]
  Ki: 915 nM

## C[C@@H]1CCCN1Cc1ccc(NC(=O)CN2CCOCC2)cc1
[1]
  Ki: 3570 nM

## O=C(CN1CCOCC1)Nc1ccc(OC2CCN(C3CCC3)CC2)cc1C(F)(F)F
[1]
  Ki: 75.8 nM

## O=C(CN1CCOCC1)Nc1ccc(OC2CCN(C3CCCC3)CC2)cc1
[1]
  Ki: 29.9 nM

## C[C@@H]1CCCN1CC(=O)Nc1ccc(N2CCOCC2)cc1
[1]
  Ki: 1460 nM

## O=C(CN1CCOCC1)Nc1ccc(OC2CCN(C3CCC3)CC2)cc1F
[1]
  Ki: 14.9 nM

## O=C(CN1CCCCC1)Nc1ccc(OC2CCN(C3CCC3)CC2)cc1C(F)(F)F
[1]
  Ki: 14.8 nM

## Cc1cc(OC2CCN(C3CCC3)CC2)ccc1NC(=O)CN1CCCC1.Cl.Cl
[1]
  Ki: 1.9 nM
[3]
  AUC(0-t) at 24 h: 1350 ng·h/mL
[4]; 24 h
  AUC: 3345 ng·h/mL
[5]
  Tmax: 2.17 h
[6]
  Vd: 27 L/kg
[7]
  bioavailability: 20%
[8]
  Kp: 1.2

## O=C(Cc1ccncc1)Nc1ccc(OC2CCN(C3CCC3)CC2)cc1.O=C(O)C(O)C(O)C(=O)O
[1]
  Ki: 9.51 nM
[3]
  AUC(0-t) at 24 h: 545 ng·h/mL
[4]
  AUC(0-t) at 24 h: 145 ng·h/mL
[5]
  Tmax: 0.25 h
[6]
  Vd: 7 L/kg
[9]
  clearance: 113 mL/min/kg
[10]
  half-life: 1.12 h
[7]
  bioavailability: 125%
[8]
  Kp: 0.16

## O=C(CN1CCCCCC1)Nc1ccc(OC2CCN(C3CCC3)CC2)cc1
[1]
  Ki: 2.6 nM
[11]
  logP: 4.3
[12]
  logD: 1.7
[13]
  pKa: 9.2
[14]
  pKa: 7.6

## O=C(CN1CCOCC1)Nc1cccc(OC2CCN(C3CCC3)CC2)c1
[1]
  Ki: 212 nM

## CC(C)N1CCC(Oc2ccc(C(=O)NCCN3CCCCC3)cc2)CC1
[1]
  Ki: 9.5 nM

## Cl.Cl.O=C(CN1CCCC1CO)Nc1ccc(OC2CCN(C3CCC3)CC2)cc1 (stereo unspecified)
[1]
  Ki: 1.2 nM
[11]
  logP: 2.1
[12]
  logD: 0.6
[13]
  pKa: 8.9
[14]
  pKa: 6.4
[3]
  AUC(0-t) at 24 h: 63 ng·h/mL
[4]
  AUC(0-t) at 24 h: 212 ng·h/mL
[5]
  Tmax: 0.58 h
[6]
  Vd: 9 L/kg
[9]
  clearance: 67 mL/min/kg
[10]
  half-life: 1.88 h
[7]
  bioavailability: 10%

## O=C(NCCN1CCCC1)c1ccc(OC2CCN(C3CCC3)CC2)cc1
[1]
  Ki: 2.9 nM

## O=C(NCCN1CCCC1)c1ccc(OC2CCN(C3CCCC3)CC2)cc1
[1]
  Ki: 2.4 nM
[3]
  AUC(0-t) at 24 h: 205 ng·h/mL
[4]
  AUC(0-t) at 24 h: 174 ng·h/mL
[5]
  Tmax: 3.33 h
[6]
  Vd: 135 L/kg
[9]
  clearance: 156 mL/min/kg
[7]
  bioavailability: 48%

## Cc1cc(OC2CCN(C3CCC3)CC2)ccc1NC(=O)CN1CCC[C@H]1C
[1]
  Ki: 2.4 nM
